# Data published in the RNAGym collection of RNA variant scans (doi:10.1126/science.aae0568).
# This sample holds only a part of the variants without activity.
# B1: tRNA (parent)
# chain: GUUCCGUUGGCGUAAUGGUAACGCGUCUCCCUCCUAAGGAGAAGACUGCGGGUUCGAGUCCCGUACGGAACG
# Variants of: B1
# Assay: yeast fitness relative to wild type (ratio to wild type); higher = fitter; tRNA-Arg(CCU), competitive growth, 37 C, YPD
# Summary of the method: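 Genotype frequency changes were the basis for Darwinian fitness relative to wild type. The frequencies came from 100-nucleotide paired-end sequencing of gene amplicons from the start population and each end population of pooled yeast strains with tRNA-Arg(CCU) gene variants at the native locus. Competition ran in YPD at 37°C for 24 hours in six replicates, genotypes needed ≥ 100 starting reads, and estimates < 0.5 were set to 0.5.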
row,Variant,yeast fitness
1,GUUCCGUUGGCGUGAUGGUAACGCGUCUCCCUCCUACGGAGAAGACUGCGGGUUCAAGUCCCGUACGGAACG,≤ 0.5
2,GUUCCGUUGGCGUGAUGGUAACGCGUCUCCCUCCUAAGGAGAAGGCUGCGGGUUCGAGUCACGUACGGAACG,≤ 0.5
3,GUUCCGUUGGCGUGAUGGUAAUGUGUCUCCCUCCUAAGGAGAAGACUGCGGGUUCGAGUCCCGUCCGGAACG,≤ 0.5
4,GUUCCGUUGGCGUGAUGGUAACGCGUCUCCCUCCUAAGGAGAGGACUGCGGGUUCGAGUUCUGUACGGACCG,≤ 0.5
5,GUUCCGUUGGCGUGAUGGUAACGCGUCUCCCUCCUAGGGAGAAGACUGCGGGUUCGAGUCCCGUACGGAACG,0.718
6,GUUCCGUUGGCGUGAUGGUAAUGCGUCUCCCUCUAAAGGAGAAGACUGCGGGUUAGAGUCCCGUACGGAACG,≤ 0.5
7,GUUCCGUUGGCGUGAUGGUACCGCGUCUCGCUCCUAAGGAGAAGACUGCGGGUUGGAGUCCCGUACGGAACG,0.533
8,GUUCCGUUGGCGUGAUGGUAACGCGUCUCCCUCCUAAGGAGGAGACUCCGGGUUCGAGUCCCGUACGGAACG,0.568
9,GUUCCGUUGGCGUGAUGGUAAAGCGUGUCCCUCCUAAGGAGUAGACUGCGGGUUCGAGUCCCGUACGGAACG,≤ 0.5
10,GUUCCGUUGGCGUGAUGGUAUCGCGUCUCCCUCCUAAGGAGAAGACGGGGGGUUCCAGUCCCGUACGGAACG,≤ 0.5
11,GUUCCGUUGGCGUGUUGGUAACGCGUCUCCCUCCUAAGUAGAAGACUGCGGGUUCGAGUCUCGUACGGAACG,≤ 0.5
12,GUUCCGUUGGCGUGAUGGUAACGCGUCUCCCUCCUAAGGAGAGGACUGCGGGUUCGAGUCCCGUACGGAACG,0.932
13,GUUCCGUUGGCGUGAUGGUAAAGCGUAUUCCUCCUAAGGAGCAGACUGCGGGUUCGAGUCCCGUACGGACCG,≤ 0.5
14,GUUCCGUUGGCGUGAUGGUAACGCGUCUCCCUCCUAAGGAGAAGGCUGCAGGUUCGAGUCCCGUACGGAACG,≤ 0.5
15,GUUCCGUUGGCGUGAUGGUAACGCGUCUCCCUCCUAAGGAGCAGACUGCAGGUUCGAGUCCCGUACGGACCG,0.593
16,GUUCCGUUGGCGUGAUGGUAACGCGUCUCCCUCCUAAGGAGUACACUGCGGGUACGAGUCCCGUACGGAACG,≤ 0.5
17,GUUCCGUUGGCGUGAUGGUACCGCGUCUCCCUCCUAAGGAGAAGACUGCGGGUUCGAGUCCCCUACGGAACG,0.546
18,GUUCCGUUGGCGUGAUGGUGACGCGUCUCCCUCCUAAGGAGUAGACUGCGGGUUCGAGUCCCGUACGGAACG,0.696
19,GUUCCGUUGGCGUGAUGGUAAAGCGUAUUCCUCCUAAGGAGCAGACUGCGGGUUCGAGUCCCCUACGGAACG,≤ 0.5

row,Variant,yeast fitness
1,GUUCCGUUGGCGUGAUGGUAACGCGUCUCCCUCCUAAGGAGAGGACUGCGGCCUCGAGUCCCCUACGGAACG,≤ 0.5
2,GUUCCGUUGGCGUGAUGGUAACGCGUCUCCCUCCUCAGGAGAAGACUGCGGGUUCGCGUCCCGUACGAAACG,≤ 0.5
3,GUUCCGUUGGCGUGAUGGUAACGCGUCUCCCUCCUAAGGAGUAGACUGCGGGUUCGAGUCCUGUACGGACCG,≤ 0.5
4,GUUCCGUUGGCGUGAUGGUAACGCGUCUCCCUCCUAAGGAGAAGUCUGCGGGUUCGAGUCUCGUACGGAACG,0.665
5,GUUCCGUUGGCGUGAUGGUAACGCGUCUCCCUCCUAAGGAGACGGCUGCGGGUUCGAGUCCCGUACGGAACG,0.585
6,GUUCCGUUGGCGUGGUGGUAACGCGUCUCCCUGUUAAGGAGACGACUGGGGGUUCGAGUCGCGUAUGGUACG,≤ 0.5
7,GUUCCGUUGGCGUGGUGGUAACGCGUCUCCCUCCCAAGGAGAAGACUGCGGGUUCGAGUCCCGUACGGAACG,0.572
8,GUUCCGUUGGCGUGAUGGUAACGCGUCUCCCUCCUAAGGAGAAGACUGCGGGUUCGCGUCCCGUACGGAACG,0.555
9,GUUCCGUUGGCGUGAUGGUAACGCGUCUCCCUCCUUAGGAGAAGACUGCGGGUUCGAGUCCCGUGCGGAACG,≤ 0.5
10,GUUCCGUUGGCGUGAUGGUAACGCGUCUCCCUCCUAAGGAGGAGAGUGCGGGUUCGAGUCCCGUACGGAACG,0.517
11,GUUCCGUUGGCGUGAUGGUACCGCGUCUCCCUCCUAAGGAGAAGACUGCGGGUUCGAGUCCCGUACGGAACG,0.866
12,GUUCCGUUGGCGUGAUGGUAGCGCGUCUCCCUCCUAAGGAGAAGACUGCGGGUUCGAGUCCCGUACGGAACG,0.989
13,GUUCCGUUGGCGUGAUGGUAAUGCGUCUCCCUCCUAAGGAGAAGACUGCGGGUUCGAGUCCCGUACGGACCG,≤ 0.5
14,GUUCCGUUGGCGUGAUGGUAACGCGUCUCCCUCCUAAGGAGAAGACUGCGGGUUCGAGUCCCGUUCGGAACG,0.737
15,GUUCCGUUGGCGUGAUGGUAACGCGUCUCCCUCCUAAGGAGAAGACUGCGGGUUCGAGUCCCGUCCGGAACG,0.903
16,GUUCCGUUGGCGUGAUGGUAACGCGUCUCCCUCCUGAGGAGAAGUCUGCGGGUUCGAGUCCCGUACGGAACG,0.534
17,GUUCCGUUGGCGUGUUGGUAACGCGUCUCCCUCCUAAGGAGAAGACUGCGGGUUCGAGUCCCGUACGGAACG,0.704
18,GUUCCGUUGGCGUGAUGGUAACGCGUCUCCCUCCUUGGGAGAAGAAUACGGGUUCGAGUCCCGUACGGAACG,≤ 0.5
19,GUUCCGUUGGCGUGAUGGUCACGCGUCUCCGUCCUAAGGAGAAGUCUCCGGGUUCGAGUCCCGUACGGAACG,≤ 0.5
